From PubChem BioAssay
p97 ATPase inh: human p97 ATPase inhibition | inhibition, % at 8 µM | 220,000 tested, 0.42% active | recombinant p97 ATPase, Kinase-Glo ATP luminescence, 3 h | AID 1481; in the data active = inhibition above about 15%;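 also: 0% = DMSO vehicle and 100% = wells lacking enzyme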
PKD1 inh: blocks activity of human protein kinase D1 | Q15139 | PKD1 kinase fluorescence polarization assay | inhibition, % (no concentration beside the values) | 200,000 tested, 0.056% active; in the data active = inhibition above about 50%
DTT redox prof: compounds producing H2O2 with reducing agent – biochemical, NIH compound library profiling, artefact control for MLSCN library redox annotation, primary screen | DTT-dependent redox cycling H2O2, phenol red/HRP absorbance; 100% = 100 µM peroxide control, 0% = buffer | activation, % at 10 µM | 200,000 tested, 0.03% active | AID 878;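 active = activation of at least 50% relative to the plate's high and low controls in the primary single-dose screen; inactive = activation below 50%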;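 also: compound incubated with DTT at 0.8 mM final as the reducing agent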
ROMK primary: modulators of human ROMK potassium channel | P48048 | 130,000 tested, 2% active | Tet-inducible ROMK, thallium flux fluorescence; actives lie on both sides | B-score at 10 µM;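 active = signal ratio slope over the read window, or its plate-corrected B-score, at least 3 SD from the plate mean, either direction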;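 also: B-score of the F/F0 ratio slope over 7 to 12 s after thallium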
MDM2 E3 inh: Mdm2 E3 ligase (human) inhibition | 210,000 tested, 0.11% active | cell-based MDM2 ubiquitination luciferase reporter, 2 h; 0 = plate control, 100 = twice control, blank-subtracted | signal enhancement, % at 5 µM | Q00987;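 active = signal enhancement of 30% or more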;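 also: luminescence tracks abundance of the self-degrading MDM2-luciferase fusion protein; higher signal means inhibition of MDM2 E3 ligase activity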
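system = mammalian cells stably expressing self-ubiquitinating, self-degrading MDM2 E3–luciferase fusion | quantity = 2000 cells per well seeded | incubation = 4 h cell settling then 2 h compound exposure, 37 °C | signal = SteadyLite luminescence, 15 min reagent step | benchmarks = plate control and blank wells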
Cl transport mod: KCC2 (human) Cl- transport modulation; KCC2 cells, thallium flux FluoZin-2 fluorescence; 190,000 tested, 2.2% active; Q9H2X9; AID 1456; B-score of Tl+ flux slope (higher = more flux/activation; lower = inhibition) at 10 µM;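 active = thallium flux slope and its plate-corrected score both differing from the plate sample mean at a set confidence after two filtering rounds, in either direction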;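 also: slope of fluorescence scaled to starting intensity during 10 to 20 s after thallium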
Target sequence (Q9H2X9 whole entry, looked up): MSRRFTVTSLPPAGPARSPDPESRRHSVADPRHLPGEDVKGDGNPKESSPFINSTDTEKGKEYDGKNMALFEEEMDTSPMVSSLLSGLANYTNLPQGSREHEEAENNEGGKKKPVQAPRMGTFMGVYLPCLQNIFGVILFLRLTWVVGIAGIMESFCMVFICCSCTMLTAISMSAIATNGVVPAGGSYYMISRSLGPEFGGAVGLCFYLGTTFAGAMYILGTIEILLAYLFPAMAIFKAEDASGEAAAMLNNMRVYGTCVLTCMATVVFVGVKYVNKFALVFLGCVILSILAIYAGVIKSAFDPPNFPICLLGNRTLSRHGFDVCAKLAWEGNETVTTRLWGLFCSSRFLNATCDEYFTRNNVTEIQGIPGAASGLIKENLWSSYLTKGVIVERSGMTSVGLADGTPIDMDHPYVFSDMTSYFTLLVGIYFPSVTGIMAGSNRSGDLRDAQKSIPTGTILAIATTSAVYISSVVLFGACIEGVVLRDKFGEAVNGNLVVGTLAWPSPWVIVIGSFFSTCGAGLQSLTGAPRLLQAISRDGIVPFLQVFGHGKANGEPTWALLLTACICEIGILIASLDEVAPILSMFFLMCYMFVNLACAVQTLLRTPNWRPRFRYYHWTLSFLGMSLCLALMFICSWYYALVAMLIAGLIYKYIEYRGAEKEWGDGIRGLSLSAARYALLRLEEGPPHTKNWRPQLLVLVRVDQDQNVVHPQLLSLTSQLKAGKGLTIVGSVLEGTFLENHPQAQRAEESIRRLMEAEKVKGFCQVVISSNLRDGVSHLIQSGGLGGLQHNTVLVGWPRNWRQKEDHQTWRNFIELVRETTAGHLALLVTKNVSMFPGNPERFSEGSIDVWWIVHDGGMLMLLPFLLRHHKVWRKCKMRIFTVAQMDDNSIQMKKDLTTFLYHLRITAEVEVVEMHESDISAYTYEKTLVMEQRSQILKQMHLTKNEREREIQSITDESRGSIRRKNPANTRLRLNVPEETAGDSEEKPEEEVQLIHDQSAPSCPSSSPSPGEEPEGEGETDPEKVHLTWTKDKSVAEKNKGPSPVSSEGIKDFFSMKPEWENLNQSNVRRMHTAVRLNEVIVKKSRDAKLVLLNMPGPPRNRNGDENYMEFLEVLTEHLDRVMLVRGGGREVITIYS
KCC2 sec1: confirmation of human KCC2 transport modulators; shares compounds with Cl transport mod; HEK293-KCC2, thallium flux, FluoZin2 fluorescence; hits give high values; normalised thallium flux (F/F0 slope) at 10 µM; 3,700 tested, 15% active;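 active = thallium flux slope above the same plate's solvent-only control mean plus 3 SD; inconclusive = the two replicate wells disagree; inactive = no significant difference from solvent-only control wells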
KCC2 bumet counter: thallium flux persisting under bumetanide in KCC2 cells, counter-screen secondary assay; HEK293-KCC2 + bumetanide/ouabain, thallium flux FluoZin2; hits give high values; 3,700 tested, 49% active; normalized thallium flux at 10 µM; shares compounds with Cl transport mod; AID 1714;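 active = thallium entry rate above the same plate's blocked-transporter control wells by more than 3 SD; inconclusive = the two repeat wells disagree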;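 also: raw slope of fluorescence over initial fluorescence between 10 and 20 s after thallium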
KCC2 sec2: KCC2 (human) modulation, second secondary assay. shares compounds with Cl transport mod. HEK293-KCC2, thallium flux FluoZin2 fluorescence; actives lie on both sides; F/F0 rise rate, 10–20 s post-thallium. normalized thallium flux at 10 µM. 3,700 tested, 23% active;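 active = thallium flux slope more than 3 SD above or below the plate's solvent-only control mean, mostly below; inconclusive = the two repeat wells disagreed; inactive = no significant shift from solvent-only controls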;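 also: raw slope with 0.1% DMSO as baseline and bumetanide as block control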
HEK293 Tl flux: counter-screen for KCC2 modulators: effect in parental HEK293 cells; shares compounds with Cl transport mod; thallium flux FluoZin2, ouabain; baseline-ratio fluorescence slope, 10–20 s after thallium; thallium flux rate (normalised fluorescence) at 10 µM; 3,700 tested, 46% active; AID 1716;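 active = thallium flux rate significantly above the same plate's solvent-only control wells, beyond their mean plus 3 SD; inconclusive = the two replicate wells gave conflicting results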
KCC2 retest ouab: modulates human KCC2 on retest with ouabain. 3,700 tested, 48% active. HEK293-KCC2, thallium flux FluoZin2 fluorescence; bidirectional: low = inhibitor, high = activator. AID 1717. shares compounds with Cl transport mod. raw Tl+ flux slope (below DMSO = inhibition, above = activation) at 10 µM;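 active = thallium flux slope beyond 3 SD from same-plate DMSO control mean in most replicates, usually higher, sometimes lower; inconclusive = repeat tests gave conflicting results; inactive = no significant difference from controls in most replicates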;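 also: slope of initial-normalized fluorescence between seconds 10 and 20 after thallium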
HEK counter2: counter-screen for KCC2 modulators: effect in parental HEK293 cells; thallium flux FluoZin-2 fluorescence slope; shares compounds with Cl transport mod; thallium flux slope at 10 µM; 3,700 tested, 33% active;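 active = thallium flux slope above the same plate's solvent-control mean plus 3 SD in both duplicate wells; inconclusive = duplicate wells that disagreed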;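 also: run without ouabain in cells lacking the KCC2 cotransporter; slope of fluorescence scaled to its starting value between 10 and 20 s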
* hit, by the source's call. Compounds with a hit are over-represented: about 3.4% of the library has one in this group of screens.

CC1CCC(C(C)C)C(OC(=O)CSc2nnc(N)s2)C1 (stereo not given) was read as p97 ATPase inh -2, PKD1 inh -3, DTT redox prof 2, MDM2 E3 inh -2 and Cl transport mod -1.1.
CCN(CC)S(=O)(=O)c1ccc(C(=O)Nc2c3c(nn2C(C)(C)C)CS(=O)(=O)C3)cc1 was read as p97 ATPase inh 6, PKD1 inh 7, DTT redox prof 0 and MDM2 E3 inh 8.
COc1ccccc1NC(=S)N=Nc1c(O)[nH]c2ccc(Br)cc12 was read as p97 ATPase inh 2, MDM2 E3 inh -8, Cl transport mod 9.1*, KCC2 sec1 0.0071, KCC2 bumet counter 0.01*, KCC2 sec2 0.037, HEK293 Tl flux 0.014*, KCC2 retest ouab inconclusive and HEK counter2 0.017*.
Cc1ccc2nc(-c3ccccc3)c(CN3CCOCC3)n2c1 was read as p97 ATPase inh 1, PKD1 inh -4, DTT redox prof 0, ROMK primary -0.035, MDM2 E3 inh -3, Cl transport mod 4.3*, KCC2 sec1 0.0097, KCC2 bumet counter 0.006, KCC2 sec2 0.035, HEK293 Tl flux 0.0039, KCC2 retest ouab 0.021 and HEK counter2 0.012.
Screening Cc1ccccc1C(=O)OCn1nnc2ccccc2c1=O returned p97 ATPase inh -3, PKD1 inh -6, DTT redox prof 0, MDM2 E3 inh -5 and Cl transport mod -0.72.
Screening COC(=O)CSc1nnc(SCc2ccccc2)s1 returned p97 ATPase inh 0, PKD1 inh -6, DTT redox prof 0, ROMK primary 0.28, MDM2 E3 inh -13, KCC2 sec1 0.0058, KCC2 bumet counter inconclusive, KCC2 sec2 0.021*, HEK293 Tl flux 0.006*, KCC2 retest ouab 0.012* and HEK counter2 0.0087.
For Fc1ccc(-n2c(-c3ccc4ccccc4n3)n[nH]c2=S)cc1 the results were p97 ATPase inh 8, PKD1 inh 0, DTT redox prof 0, ROMK primary 0.7, MDM2 E3 inh -10, Cl transport mod 6.6*, KCC2 sec1 inconclusive, KCC2 bumet counter 0.022*, KCC2 sec2 0.032, HEK293 Tl flux 0.018*, KCC2 retest ouab 0.027* and HEK counter2 0.018*.
For N#C/C(=C\c1ccc(-c2ccccc2[N+](=O)[O-])o1)C(=O)Nc1nc(-c2cccs2)cs1 the results were p97 ATPase inh 6, PKD1 inh -5, DTT redox prof 1, MDM2 E3 inh -10, Cl transport mod 7.7*, KCC2 sec1 0.018, KCC2 bumet counter 0.027*, KCC2 sec2 0.032, HEK293 Tl flux 0.017*, KCC2 retest ouab 0.022* and HEK counter2 0.016*.
`COc1ccc(NC(=O)CSc2nnc(CNC(=O)c3ccco3)o2)c(OC)c1` gave p97 ATPase inh -4, PKD1 inh 1, DTT redox prof 0, ROMK primary 0.68, MDM2 E3 inh -13, KCC2 sec1 0.017, KCC2 bumet counter 0.0052, KCC2 sec2 0.027, HEK293 Tl flux 0.0071, KCC2 retest ouab 0.016 and HEK counter2 0.01.
CN(Cc1ccccc1)S(=O)(=O)c1ccc(C(=O)Nc2nnc(C3CC3)o2)cc1 was read as p97 ATPase inh 2, PKD1 inh 7, DTT redox prof 0, MDM2 E3 inh -3 and Cl transport mod -0.0044.
`CCOC(=S)N/C(=N\S(=O)(=O)c1ccc(C)cc1)c1ccccc1` gave p97 ATPase inh 1, PKD1 inh -7, DTT redox prof 14, MDM2 E3 inh 6, KCC2 sec1 inconclusive, KCC2 bumet counter 0.015*, KCC2 sec2 0.04, HEK293 Tl flux inconclusive, KCC2 retest ouab 0.028* and HEK counter2 0.011.
O=C(NC(=S)Nc1ccccc1[N+](=O)[O-])c1ccccc1Cl was read as p97 ATPase inh 4, MDM2 E3 inh -10, Cl transport mod 19*, KCC2 sec1 inconclusive, KCC2 bumet counter 0.034*, KCC2 sec2 0.035, HEK293 Tl flux 0.019*, KCC2 retest ouab 0.03* and HEK counter2 0.013*.
For O=C(O)c1ccc(NC2=C(Cl)C(=O)c3ccccc3C2=O)cc1 the results were p97 ATPase inh -7, ROMK primary 0.73, MDM2 E3 inh -12, Cl transport mod -6.5*, KCC2 sec1 0.01, KCC2 bumet counter 0.0094*, KCC2 sec2 0.035, HEK293 Tl flux 0.0036, KCC2 retest ouab 0.017* and HEK counter2 0.011.
`COc1ccc(OCC(=O)NC(=S)NNC(=O)COc2ccc(Br)cc2Cl)cc1` gave p97 ATPase inh 5, PKD1 inh 5, DTT redox prof -1, ROMK primary 0.97, MDM2 E3 inh 6, Cl transport mod 13*, KCC2 sec1 0.011, KCC2 bumet counter 0.026*, KCC2 sec2 0.033, HEK293 Tl flux 0.019*, KCC2 retest ouab 0.026 and HEK counter2 0.013*.
Screening Nc1cc(C(=O)O)ccc1N1CCCCC1 returned p97 ATPase inh 0, PKD1 inh 2, DTT redox prof 0, MDM2 E3 inh -10 and Cl transport mod -0.36.
For COc1ccccc1NC(=O)Cn1c(C)cc(=O)c2cccc(OC)c21 the results were p97 ATPase inh -5 and Cl transport mod -1.8.
